Legend:
[1] = biological target: Sodium- and chloride-dependent GABA transporter 1 (Rattus norvegicus, UniProt P23978); test: In vitro inhibition of [3H]GABA uptake at the Sodium- and chloride-dependent GABA transporter 1 (GAT-1) uptake site in rat brain synaptosomes; type: subcellular
Outline: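 Rat forebrain homogenised in ice-cold 0.32 M sucrose and spun at 600g for 10 min at 4 °C; pellet resuspended in Na phosphate/glucose buffer, pH 7.4. Synaptosomes (0.1 mg protein) preincubated with compound for 8 min at 30 °C, then 8 min with [3H]-GABA and unlabeled GABA (each […] final). Filtration assay; nipecotic acid defined non-carrier uptake. IC50 from ≥3-point curves; Ki = IC50/(1+[L]/Km), [L] 25 nM, Km 3700 nM.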

[2] = biological target: GABA transporter (Mus musculus) (UniProt P31650+P31651+P31649+P31648); test: Dose that protected 50% of the mice against seizures induced by intraperitoneally administered DMCM (15 mg/Kg) 30 min after intraperitoneal administration; type: functional, organism-based
Outline: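 Male or female NMRI mice, 20–25 g, given test compound i.p.; 30 min later DMCM 15 mg/kg i.p. Eight mice per dose. Animals showing no clonic seizures within 15 min counted as protected. ED50 is the dose protecting 50% of mice.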

Mus musculus = species: Mus musculus; test: Evaluation for Ataxia (neurological toxicity) in mice using a rotarod apparatus.; type: functional
Outline: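 NMRI mice trained 2 min on a rod rotating at 6 rev/min toward the animal, then dosed i.p. with test compound (n = 8/dose) as in the seizure test and placed on the rod. ED50 is the dose producing falls in 50% of mice.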

| Ki [1] | Structure (SMILES) | ED50 [2] | ED50 (Mus musculus) |
| --- | --- | --- | --- |
| 0.061 µM | Cc1cc(F)ccc1C(=COCCN1CCC[C@@H](C(=O)O)C1)c1ccc(F)cc1C | 3 mg/kg | 14.2 mg/kg |
| 0.028 µM | Cc1ccccc1/C(=C/OCCN1CCC[C@@H](C(=O)O)C1)c1cccc(F)c1 | 0.5 mg/kg | 1.5 mg/kg |
